Screening results as filed in PubChem.
Rows were chosen to be rich in hits. Some 2.6% of all compounds tested hit in one or more screens of this group.
Wnt bcat act: Wnt/beta-catenin pathway activators, primary screen, cell-based, plate reader, single point; Wnt/beta-catenin reporter cell assay, activator; activation, % at 9.35 µM; 300,000 compounds, 1.2% hits; AID 743398, 2014; in the data active = activation above about 30%, passing the limit was not always enough; inconclusive = no clear call, values can overlap the other calls
XiGFP reactiv: activators of inactive X chromosome reactivation, primary screen, imaging, XiGFP fibroblasts, GFP high-content imaging, set 2. activation, % at 7.58 µM. AID 743238, 2013. 360,000 compounds, 0.055% hits. XiGFP mouse fibroblasts, % GFP-positive cells imaging, 3 d; cells co-treated with 5-aza-dC sensitizer; scaled so ellipticine positive control = 100%;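 active = mean normalized replicate activation at least 10% and every replicate at or above 10%; inconclusive = only one of the two criteria met; inactive = mean below 10% and not all replicates reach 10%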
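System: XiGFP fibroblasts, SV40-immortalized. Medium: DMEM plus 5-aza-dC sensitizer. Doses: single point. Timing: 3 d treatment, 15 min room-temperature fixation. Control set: ellipticine 6 µM.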
esBAF inh: Bmi1 luciferase reporter increase in mESCs, primary screen, esBAF inhibitor project, mouse ES cells, Bmi1 luciferase knock-in, single point. 350,000 compounds, 2% hits. AID 602393, 2012. reporter increase, % at 12.5 µM. 24 h; 100% = twice the neutral-well signal; in the data active = activation above about 40%; inconclusive = no clear call, values can overlap the other calls;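 also: a rise in the Bmi1 reporter signal indicates esBAF inhibition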
Vif imaging: HIV Vif self-association inhibitors, primary screen, imaging, HEK293T, single point. inhibition, % at 7.49 µM. AID 602346, 2012. 340,000 compounds, 0.35% hits. HEK293T cells, Vif self-association by quenched fluorescence, 24 h; in the data active = inhibition above about 50%, passing the limit was not always enough; inconclusive = no clear call, values can overlap the other calls; inactive = below about 31%
MITF TRPM1 HTS: activators of MITF-driven TRPM1 promoter reporter, primary screen, cell-based, SK-MEL-5, luciferase, single point. SK-MEL-5 TRPM1-promoter luciferase, 24 h; % of positive control, neutral wells = 0. activation, % at 12.5 µM. 300,000 compounds, 0.75% hits. AID 588334, 2011;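 active = mean activation of at least 80% with every replicate also reaching 80%; inconclusive = mean reaches 80% but some replicate falls short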
Numbers stand for hits; - = inactive; ? = inconclusive; . = not tested or not shown; ! = not confirmed by another sample.

SMILES | Wnt bcat act | XiGFP reactiv | esBAF inh | Vif imaging | MITF TRPM1 HTS
CCCNC(=O)N1[C@@H]2Cn3c(ccc(-c4cccc(C(=O)N(C)C)c4)c3=O)[C@H]1[C@@H](C(=O)O)[C@@H]2CO | . | - | . | . | .
COc1cc(OC)cc(C(=O)NC(=S)N2C[C@H]3C[C@H](C2)c2cccc(=O)n2C3)c1 | - | . | - | - | -
O=[N+]([O-])c1ccccc1CNCCc1ccc(F)cc1 | . | . | 41 | - | -
O=C(NC1(C(F)(F)F)Oc2ccc(Cl)cc2O1)N1CCC2(CC1)OCCO2 (configuration not stated) | . | . | - | 78 | -
C=CCN1[C@@H]2CN(C(C)=O)C[C@H]1C2c1ccc(Br)cc1 (some centres not stated) | . | - | . | . | .
CN(C)C(=O)Oc1ccc2c(c1)O/C(=C\c1ccc(Cl)cc1)C2=O | - | - | ? | - | 104
Cn1c(=O)oc(=O)c2ccccc21 | - | - | - | - | -
CC(=O)N1C[C@@H]2C(c3ccccc3)[C@H](C1)N2CC1CC1 (some centres not stated) | . | - | . | . | .
c1cc2c(cc1N1CCCCC1)CNCc1cnnn1-2 | - | . | - | - | .
COC(=O)[C@@H]1[C@@H](CO)[C@@H]2Cn3c(ccc(-c4cccc(C(=O)N(C)C)c4)c3=O)[C@H]1N2CC1CC1 | . | - | . | . | .
COc1ccc(-c2cc(=NCC(=O)O)c3ccccc3o2)cc1 | . | . | 47 | - | -
CN1CC(C(=O)c2ccc(F)cc2)C(c2ccc(F)cc2)C1 (configuration not stated) | - | - | - | - | -
C=C1C(=O)OC2CC3(C)OC3CCC(C)=CC(OC(C)=O)C12 (configuration not stated) | - | - | . | - | .
OC[C@@H]1Nc2ccc(C#Cc3cccnc3)cc2[C@@H]2NCC[C@H]12 | . | - | . | . | .
O=C1CN=C(c2cc([N+](=O)[O-])ccc2Cl)c2cc([N+](=O)[O-])ccc2N1 | 47 | - | - | - | .
CS(=O)(=O)N1C[C@@H]2N[C@H](C1)C2c1ccccc1 (some centres not stated) | . | - | . | . | .
O=C(C1CC1)N1C[C@@H]2N[C@H](C1)[C@@H]2c1ccc(-c2ccncc2)cc1 | . | - | . | . | .
COc1cccc(OCc2cc(C(=O)N3C[C@H]4C[C@@H](C3)c3cccc(=O)n3C4)no2)c1 | - | - | 73 | - | 101
Oc1cc(O)cc(/C=C/c2ccc(O)cc2O)c1 | . | . | - | - | 94
CN1CC(C(=O)c2ccccc2)C(C(=O)c2ccccc2)C1 (configuration not stated) | - | . | 57 | - | .
O=C(NC1(C(F)(F)F)Oc2ccccc2O1)N1CCC2(CC1)OCCO2 | . | . | - | ? | -
CC(=O)c1ccc2c(c1)OCO2 | - | . | - | - | -
CC/C(=N\NC(N)=O)c1c(O)[nH]c(=O)[nH]c1=O | 74 | - | . | - | -
CN(C)C(=O)[C@@H]1[C@@H](CO)[C@@H]2Cn3c(cccc3=O)[C@H]1N2CC1CC1 | . | - | - | . | .
C=CCN1[C@@H]2CN(CC(F)(F)F)C[C@H]1C2c1ccc(Br)cc1 (some centres not stated) | . | - | . | . | .
SMILES | Wnt bcat act | XiGFP reactiv | esBAF inh | Vif imaging | MITF TRPM1 HTS
CC(=O)c1ccc(-c2ccccc2)cc1 | - | - | 34 | - | -
CCNC(=O)C1OC(n2cnc3c(N)ncnc32)C(O)C1O (configuration not stated) | . | . | - | 51 | -
Cc1cc(C(=O)OCC(=O)Nc2ccccc2F)c(C)n1C1CC1 | - | - | 57 | - | 85
CN1[C@@H]2CN(S(C)(=O)=O)C[C@H]1C2c1ccc(Br)cc1 (some centres not stated) | . | - | . | . | .
COC(=O)C[C@]1(C(=O)OC)CN(C#N)N(c2ccc(Cl)cc2)C12c1ccccc1-c1ccccc12 | - | . | . | 57 | -
O=[N+]([O-])c1ccc(N2CCOCC2)c2c1no[n+]2[O-] | - | - | - | 106 | .
CC(=O)c1cc(C(C)=O)c(C)[n+](C)c1C | - | - | - | 91 | .
CC12CCC(=O)C=C1CCC1C2CCC2(C)C(O)CCC12 (configuration not stated) | - | . | - | - | -
COCC#Cc1ccc([C@H]2[C@H](CO)N3CCCCN(C(=O)Cc4ccccn4)C[C@@H]23)cc1 | . | - | . | . | .
CC(=O)c1ccc(OC(=O)N(C)c2ccccc2)cc1 | - | - | . | - | -
Cc1cc(C(=O)OCC(=O)Nc2ccc(F)cc2F)c(C)n1C1CC1 | - | - | - | - | -
CC(=O)N1[C@@H]2Cn3c(ccc(-c4cccc(C(=O)N(C)C)c4)c3=O)[C@H]1[C@@H](C(=O)O)[C@@H]2CO | . | - | . | . | .
O=C1NC(=S)NC(=O)C1=Cc1ccc(OCc2ccccc2)cc1 | - | - | 44 | - | -
C=C1C(=O)OC2CC3(C)OC3C3OC3C3=CC(OC3=O)C12 (configuration not stated) | - | . | - | 86 | .
Cc1ccc(-c2nn(Cc3ccccc3)cc2C=O)cc1 | 55 | - | . | - | -
CN1C(=O)NC(=O)C(C)(C2=CCCCC2)C1=O (configuration not stated) | - | . | - | - | 100
O=C1/C(=C/c2ccccc2)C[C@@]2(O)[C@H]3Cc4ccc(O)c5c4[C@@]2(CCN3CC2CC2)C1O5 (some centres not stated) | . | . | 54 | - | -
CN1C2CCC1/C(=C/c1ccccn1)C(=O)/C2=C\c1ccccn1 | - | - | . | 106 | -
C[n+]1c(-c2ccccc2)c2cc(N)ccc2c2ccc(N)cc21 | - | 19 | - | - | -
CC(C)NC(=O)N1C[C@@H]2C(c3ccccc3)[C@H](C1)N2C (some centres not stated) | . | - | . | . | .
Cc1ccc(-c2nn(Cc3ccccc3)cc2C=O)cc1C | - | - | 88 | - | -
C[C@]12CC[C@H]3[C@@H](CCC4=CC(=O)CC[C@@]43C)[C@@H]1CC[C@@H]2O | 33! | . | - | - | -
Cc1cc(C(=O)N=Nc2c(O)n(C)c3ccccc23)c(C)o1 | . | - | - | - | 87
c1ccc2oc(-c3ccc4c(c3)CNCc3cnnn3-4)cc2c1 | - | . | 66 | - | .
Cc1nn(CC(C)C)c(Cl)c1C(=O)NC1CCC(C)CC1 (configuration not stated) | - | - | 66 | - | 96
Cc1ccc(Cn2cc(C=O)c(-c3ccc(F)cc3)n2)cc1 | - | - | - | - | -
Cc1nn(Cc2ccccc2Cl)c(Cl)c1C(=O)OCC(=O)NC(=O)NC1CCCCC1 | - | - | . | - | -
COc1ccc2c(c1OC)C(=O)OC2C1c2cc3c(cc2CCN1C)OCO3 (configuration not stated) | - | - | - | - | -
Nc1ccc2ccc3cccc[n+]3c2c1 | - | - | - | . | .
COc1cc(C2c3cc4c(cc3CC3COC(=O)C32)OCO4)cc(OC)c1O (configuration not stated) | - | - | . | 60 | -
